The source made the active and inactive calls. No cut-off for these calls is given here.

One may read the inhibition as the percentage by which the read-out fell short of the control. In general, IC50 refers to the point on the concentration scale where inhibition reaches its midpoint.

The target of test [1] is T1, Protein mono-ADP-ribosyltransferase PARP3 (Homo sapiens) (UniProt Q9Y6F1).
T1 sequence (whole entry): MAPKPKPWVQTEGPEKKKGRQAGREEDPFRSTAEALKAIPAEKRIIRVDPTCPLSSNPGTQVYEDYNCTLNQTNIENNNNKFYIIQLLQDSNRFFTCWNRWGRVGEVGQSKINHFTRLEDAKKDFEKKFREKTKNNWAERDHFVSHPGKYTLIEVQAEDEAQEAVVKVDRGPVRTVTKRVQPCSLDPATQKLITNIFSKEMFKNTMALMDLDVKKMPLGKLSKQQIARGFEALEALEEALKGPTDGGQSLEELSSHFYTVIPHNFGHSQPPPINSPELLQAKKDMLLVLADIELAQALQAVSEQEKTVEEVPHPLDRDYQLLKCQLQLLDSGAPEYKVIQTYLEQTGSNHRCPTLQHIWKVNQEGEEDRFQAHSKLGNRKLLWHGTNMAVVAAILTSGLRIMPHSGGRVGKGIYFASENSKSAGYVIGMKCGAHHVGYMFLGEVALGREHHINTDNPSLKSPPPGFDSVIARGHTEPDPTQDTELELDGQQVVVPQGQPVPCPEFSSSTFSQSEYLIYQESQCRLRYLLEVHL
The experiment in a line: Inhibition of human recombinant PARP3 at 10 uM incubated for 1 hr using NAD+, biotinylated NAD+ and activated DNA by luminescence based assay. An outline of the steps:
(§1)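 Recombinant PARP enzyme reactions were run in duplicate for 1 h at rt on histone-coated plates in Tris·HCl pH 8.0 buffer with NAD+, biotinylated NAD+ and activated DNA. Detection used streptavidin-HRP for 30 min at rt, then a chemiluminescent developer. % inhibition = 100 − % activity, scaled between the no-compound (100%) and no-enzyme (0%) signals.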

Test [2] addresses T2, Protein mono-ADP-ribosyltransferase TIPARP (Homo sapiens) (UniProt Q7Z3E1).
T2 sequence (whole entry): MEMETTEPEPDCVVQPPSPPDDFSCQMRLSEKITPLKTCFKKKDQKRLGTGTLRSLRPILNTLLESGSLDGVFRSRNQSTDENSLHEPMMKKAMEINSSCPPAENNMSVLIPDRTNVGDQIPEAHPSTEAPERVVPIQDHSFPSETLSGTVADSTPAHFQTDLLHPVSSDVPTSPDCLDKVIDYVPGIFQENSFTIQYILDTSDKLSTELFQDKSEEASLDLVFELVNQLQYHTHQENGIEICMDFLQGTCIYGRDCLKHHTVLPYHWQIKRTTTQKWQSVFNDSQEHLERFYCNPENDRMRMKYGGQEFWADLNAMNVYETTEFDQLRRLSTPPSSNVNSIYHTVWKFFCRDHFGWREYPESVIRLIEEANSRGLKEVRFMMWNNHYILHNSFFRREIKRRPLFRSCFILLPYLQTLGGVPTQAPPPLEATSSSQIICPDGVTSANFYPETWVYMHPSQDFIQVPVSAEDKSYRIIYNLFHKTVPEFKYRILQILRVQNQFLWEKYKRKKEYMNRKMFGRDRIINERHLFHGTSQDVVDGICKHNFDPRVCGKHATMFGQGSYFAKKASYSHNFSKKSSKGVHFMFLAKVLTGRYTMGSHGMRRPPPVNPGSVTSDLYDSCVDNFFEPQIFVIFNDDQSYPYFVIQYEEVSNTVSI
Description: Inhibition of human recombinant PARP7 at 10 uM incubated for 1 hr using NAD+, biotinylated NAD+ and activated DNA by luminescence based assay. The essentials: as §1

In test [3] the target is T3, Poly [ADP-ribose] polymerase tankyrase-1 (Homo sapiens, UniProt O95271).
T3 sequence (O95271 whole entry): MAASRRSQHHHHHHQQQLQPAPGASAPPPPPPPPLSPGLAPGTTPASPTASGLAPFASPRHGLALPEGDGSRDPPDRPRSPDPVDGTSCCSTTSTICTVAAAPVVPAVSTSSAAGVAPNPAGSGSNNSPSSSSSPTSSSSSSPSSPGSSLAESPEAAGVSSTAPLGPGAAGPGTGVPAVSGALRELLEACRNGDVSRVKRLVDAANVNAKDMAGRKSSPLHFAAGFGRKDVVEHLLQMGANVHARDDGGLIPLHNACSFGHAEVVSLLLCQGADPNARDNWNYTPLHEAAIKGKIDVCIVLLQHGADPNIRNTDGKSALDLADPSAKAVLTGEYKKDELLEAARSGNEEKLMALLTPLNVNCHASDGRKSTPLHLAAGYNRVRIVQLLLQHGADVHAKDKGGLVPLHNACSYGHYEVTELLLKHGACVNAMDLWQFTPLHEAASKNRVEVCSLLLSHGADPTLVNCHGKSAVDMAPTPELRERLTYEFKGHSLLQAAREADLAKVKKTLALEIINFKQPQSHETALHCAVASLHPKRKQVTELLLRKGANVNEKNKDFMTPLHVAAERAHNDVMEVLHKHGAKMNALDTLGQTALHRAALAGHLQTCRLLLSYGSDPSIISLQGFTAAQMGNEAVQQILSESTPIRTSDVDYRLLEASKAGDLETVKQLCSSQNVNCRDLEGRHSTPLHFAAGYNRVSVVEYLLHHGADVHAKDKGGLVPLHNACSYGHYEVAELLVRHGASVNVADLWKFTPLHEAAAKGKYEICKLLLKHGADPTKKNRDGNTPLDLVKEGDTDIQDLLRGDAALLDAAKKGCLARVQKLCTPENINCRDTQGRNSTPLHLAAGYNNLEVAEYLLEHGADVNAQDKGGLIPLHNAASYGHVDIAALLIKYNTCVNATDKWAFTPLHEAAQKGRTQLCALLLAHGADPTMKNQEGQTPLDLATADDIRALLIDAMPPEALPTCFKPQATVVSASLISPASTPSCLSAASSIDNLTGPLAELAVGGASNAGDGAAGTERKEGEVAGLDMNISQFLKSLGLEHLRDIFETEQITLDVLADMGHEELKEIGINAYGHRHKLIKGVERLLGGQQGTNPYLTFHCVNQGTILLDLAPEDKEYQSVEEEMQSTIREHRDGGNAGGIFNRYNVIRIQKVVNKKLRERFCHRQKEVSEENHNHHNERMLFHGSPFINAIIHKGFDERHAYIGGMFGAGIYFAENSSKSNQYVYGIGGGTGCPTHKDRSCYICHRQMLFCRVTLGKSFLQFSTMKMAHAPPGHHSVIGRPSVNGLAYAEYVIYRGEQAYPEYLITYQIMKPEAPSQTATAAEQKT
The experiment in a line: Inhibition of GST-tagged human recombinant TNKS1 incubated for 1 hr using NAD+, biotinylated NAD+ and activated DNA by luminescence based assay.

For test [4], the target named is Poly [ADP-ribose] polymerase 2 (Homo sapiens) (UniProt Q9UGN5). The experiment in a line: Inhibition of human recombinant PARP2 incubated for 1 hr using histone substrate at 10 uM by luminescence based assay. An outline of the steps:
as §1

Another test has as its system RKO. The experiment in a line: Growth inhibition of Wnt-negative human RKO cells at >10 uM. The test is classed as functional, cell-based.

Poly [ADP-ribose] polymerase 2 (Homo sapiens), sequence (Q9UGN5 whole entry): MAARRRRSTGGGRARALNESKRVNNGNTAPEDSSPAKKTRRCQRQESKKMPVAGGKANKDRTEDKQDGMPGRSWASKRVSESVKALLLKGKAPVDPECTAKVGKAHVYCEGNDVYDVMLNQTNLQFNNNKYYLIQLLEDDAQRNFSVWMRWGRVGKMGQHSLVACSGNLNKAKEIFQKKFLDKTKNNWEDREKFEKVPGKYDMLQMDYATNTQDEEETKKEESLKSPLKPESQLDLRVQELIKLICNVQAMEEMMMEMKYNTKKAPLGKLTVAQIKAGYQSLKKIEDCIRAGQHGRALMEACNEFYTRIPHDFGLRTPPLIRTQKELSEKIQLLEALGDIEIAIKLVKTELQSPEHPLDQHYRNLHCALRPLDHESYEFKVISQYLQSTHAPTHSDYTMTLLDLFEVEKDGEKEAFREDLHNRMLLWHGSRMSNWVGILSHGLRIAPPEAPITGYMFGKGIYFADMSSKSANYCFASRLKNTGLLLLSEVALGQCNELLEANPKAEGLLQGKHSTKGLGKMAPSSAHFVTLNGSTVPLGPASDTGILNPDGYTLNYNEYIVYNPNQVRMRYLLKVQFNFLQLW

`CC(C)(C)c1ccc(-c2nc3c(sc4ccccc43)c(=O)[nH]2)cc1`: the inhibition in test [1] worked out at 1%; in test [2], 7%; in test [4] it was 0%. Moreover, in test [3], the 50% inhibitory concentration (IC50) was 21.3 nM. Also, the “growth inhibition (GI)” value in the test with RKO was “Active”.

The values above are taken from ChEMBL document CHEMBL3351316, “Scaffold hopping approach on the route to selective tankyrase inhibitors” (Eur J Med Chem, 2014).
